In ChEMBL document CHEMBL4004811, “Enantiodivergence in the Biosynthesis of Bromotyrosine Alkaloids from Sponges?” (2017):
Active and inactive are the calls of the source. The rule behind the calls is not given here.

How the values were obtained:
Format in all cases: functional
[1] = test system: Staphylococcus aureus; assay: Antimicrobial activity against methicillin-resistant Staphylococcus aureus ATCC BAA1026 after 18 hrs by MTT dye based TLC assay
How it was run: (§1)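 Overlay TLC bioautography: samples applied to TLC plates and overlaid with the bacterial culture. The panel covered three S. aureus strains and one E. coli strain. Activity is read as minimum inhibitory quantity (MIQ, μg per spot).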

[2] = test system: Escherichia coli; assay: Antimicrobial activity against Escherichia coli ATCC 25922 after 18 hrs by MTT dye based TLC assay
How it was run: (§2)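 Overlay TLC bioautography: compounds applied on TLC plates and overlaid with the bacterial culture. Activity is reported as the minimum inhibitory quantity (MIQ), in μg of compound.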

[3] = test system: Staphylococcus aureus; assay: Antimicrobial activity against methicillin-sensitive Staphylococcus aureus ATCC 29213 after 18 hrs by MTT dye based TLC assay; how it was run: as §2
[4] = test system: Staphylococcus aureus; assay: Antimicrobial activity against multidrug-resistant Staphylococcus aureus after 18 hrs by MTT dye based TLC assay; how it was run: as §1

## CCOC1(CCCNC(=O)C2=NO[C@@]3(C=C(Br)C(OC)=C(Br)[C@H]3O)C2)N=C(N)NC1=O (mixture of isomers)
[1]
  Activity: Active
[2]
  Activity: inactive
[3]
  Activity: Active
[4]
  Activity: Active

## COC1=C(Br)[C@@H](O)[C@]2(C=C1Br)CC(C(=O)NCCc1ccc(O)c(Br)c1)=NO2
[1]
  Activity: Active
[2]
  Activity: inactive
[3]
  MIC: 0.31 µg
[4]
  Activity: Active

## COC1=C(Br)[C@@H](O)[C@]2(C=C1Br)CC(C(=O)NCCCOc1c(Br)cc(CC(N)C(=O)O)cc1Br)=NO2 (some centres not stated)
[1]
  Activity: Active
[2]
  Activity: inactive
[3]
  Activity: Active
[4]
  Activity: Active

## COC1=C(Br)[C@@H](O)[C@]2(C=C1Br)CC(C(=O)NCCc1cc(Br)c(O)c(Br)c1)=NO2
[1]
  Activity: Active
[2]
  Activity: inactive
[3]
  MIC: 0.31 µg
[4]
  Activity: Active

## CN[C@H](CC(C)C)C(=O)N[C@H]1C(=O)N[C@@H](CC(N)=O)C(=O)N[C@H]2C(=O)N[C@H]3C(=O)N[C@H](C(=O)N[C@H](C(=O)O)c4cc(O)cc(O)c4-c4cc3ccc4O)[C@H](O)c3ccc(c(Cl)c3)Oc3cc2cc(c3O[C@@H]2O[C@H](CO)[C@@H](O)[C@H](O)[C@H]2O[C@H]2C[C@](C)(N)[C@H](O)[C@H](C)O2)Oc2ccc(cc2Cl)[C@H]1O [VANCOMYCIN]
[1]
  MIC: 0.63 µg
[4]
  MIC: 0.63 µg

## COC1=C(Br)[C@@H](O)[C@]2(C=C1Br)CC(C(N)=O)=NO2
[1]
  Activity: Active
[2]
  Activity: inactive
[3]
  Activity: Active
[4]
  Activity: Active

## COC1=C(Br)[C@@H](O)[C@]2(C=C1Br)CC(C(=O)NCCCOc1c(Br)cc(CCN)cc1Br)=NO2
[1]
  Activity: Active
[2]
  Activity: inactive
[3]
  Activity: Active
[4]
  Activity: Active

## CNCCCOc1c(Br)cc(CCNC(=O)/C(Cc2ccc(OC)c(Br)c2)=N/O)cc1Br
[1]
  Activity: Active
[2]
  Activity: inactive
[3]
  Activity: Active
[4]
  Activity: Active

## COC1=C(Br)[C@@H](O)[C@]2(C=C1Br)CC(C(=O)NCCCC(=O)O)=NO2
[1]
  Activity: Active
[2]
  Activity: inactive
[3]
  Activity: Active
[4]
  Activity: Active

## COc1ccc(C/C(=N\O)C(=O)NCCc2cc(Br)c(OCCCN(C)C)c(Br)c2)cc1Br
[1]
  Activity: Active
[2]
  Activity: inactive
[3]
  Activity: Active
[4]
  Activity: Active

## COC1=C(Br)[C@@H](O)[C@]2(C=C1Br)CC(C(=O)NCCCOc1c(Br)cc(C/C(=N\O)C(=O)NCCc3cnc(N)[nH]3)cc1Br)=NO2
[1]
  Activity: Active
[2]
  Activity: inactive
[3]
  Activity: Active
[4]
  Activity: Active
